{"source": "ChEMBL document CHEMBL1141164", "about": "“Design and synthesis of a series of melamine-based nitroheterocycles with activity against Trypanosomatid parasites” (J Med Chem, 2005)", "key": {"Trypanosoma cruzi [1]": {"test_system": "Trypanosoma cruzi", "experiment": "In vivo activity at a dose of 50 mg/kg, i.p., for 5 doses in mice infected with Trypanosoma cruzi, measured as survival days (control 13 days)", "details": "route intraperitoneal"}, "Trypanosoma cruzi [2]": {"test_system": "Trypanosoma cruzi", "experiment": "In vitro inhibitory concentration against intracellular amastigotes of Trypanosoma cruzi in rat skeletal myoblasts incubated for 37 degree C for 4 days", "assay_type": "functional, organism-based", "details": "96 h", "how_it_was_run": "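L-6 myoblasts seeded at 2000 cells/well in RPMI 1640 with 10% FBS and 2 mM L-glutamine. After 24 h, 5000 T. cruzi Tulahuen C2C4 (LacZ) trypomastigotes added with serial drug dilution. Incubated 4 days at 37 °C in 5% CO2, then CPRG/Nonidet added.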"}, "Leishmania donovani": {"test_system": "Leishmania donovani", "experiment": "Inhibitory concentration in vitro against intracellular amastigotes of Leishmania donovani in mouse peritoneal macrophages incubated for 96 hr at […]; tox is toxic to macrophages"}, "[3]": {"test_system": "Trypanosoma brucei brucei", "experiment": "In vitro inhibitory concentration against blood stream Trypanosoma brucei brucei AT1 wild type incubated for 72 h at 37 degree C", "assay_type": "functional, organism-based", "how_it_was_run": "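Wild-type T. b. brucei trypomastigotes, tested alongside the P2 knockout (TbAT1-/-). Alamar Blue viability assay used to derive IC50 values.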"}, "[4]": {"test_system": "Trypanosoma brucei rhodesiense", "experiment": "Inhibitory concentration in vitro against blood stream Trypanosoma brucei rhodesiense incubated for 72 hr at 37 degree C", "assay_type": "functional, organism-based", "how_it_was_run": "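T. b. rhodesiense STIB900 trypomastigotes, a 1982 human isolate from Tanzania, grown in minimum essential medium with 2-mercaptoethanol and 15% heat-inactivated horse serum. Drug dilutions 90 to 0.123 μg/mL, 72 h at 37 °C, 5% CO2.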"}, "Mus musculus [5]": {"test_system": "Mus musculus", "experiment": "In vivo antitrypanosomal activity at a dose of 4*20 mg/kg, i.p., in mice infected with Trypanosoma brucei brucei STIB 795 strain, measured as survival days (control 7 days)", "assay_type": "functional"}, "Trypanosoma cruzi [6]": {"test_system": "Trypanosoma cruzi", "experiment": "In vivo percent inhibition of compound at a dose of 50 mg/kg, i.p., for 5 doses in mice infected with Trypanosoma cruzi", "details": "ip"}, "Mus musculus [7]": {"test_system": "Mus musculus", "experiment": "In vivo antitrypanosomal activity at a dose of 4*20 mg/kg, i.p., in mice infected with Trypanosoma brucei brucei STIB 795 strain; 0/4", "assay_type": "functional"}, "L6": {"test_system": "L6", "experiment": "Concentration causing cytotoxicity to 50% of L-6 rat skeletal myoblasts", "assay_type": "functional, cell-based", "how_it_was_run": "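L-6 rat skeletal myoblasts run in the same Alamar Blue assay as the trypanosome screen. Serial dilutions spanning 90 to 0.123 μg/mL, 72 h at 37 °C under 5% CO2, then Alamar Blue for a further 2–4 h. Fluorescence read at ex 536/em 588 nm and expressed as % of control to give IC50.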"}, "[8]": {"test_system": "Trypanosoma brucei brucei", "experiment": "In vitro inhibitory concentration against blood stream Trypanosoma brucei brucei AT1 knockout mutant with a non functional P2 transporter incubated for 72 h at 37 degree C", "assay_type": "organism-based", "how_it_was_run": "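Bloodstream T. b. brucei trypomastigotes, wild type or P2 transporter knockout (TbAT1-/-), were tested side by side. Viability was read by Alamar Blue fluorescence and IC50 values were determined.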"}}}
{"compound": "CN(C)c1nc(N)nc(N/N=C/c2ccc([N+](=O)[O-])o2)n1", "values": [{"measurement": "Survival", "setting": "Trypanosoma cruzi [1]", "result": 14, "unit": "days"}, {"measurement": "IC50", "setting": "Trypanosoma cruzi [2]", "result": 0.29, "unit": "µM"}, {"measurement": "IC50", "setting": "Leishmania donovani", "result": "Toxic"}, {"measurement": "IC50", "setting": "[3]", "result": 5.36, "unit": "µM"}, {"measurement": "IC50", "setting": "[4]", "result": 0.053, "unit": "µM"}, {"measurement": "Survival", "setting": "Mus musculus [5]", "result": 18.3, "unit": "days"}, {"measurement": "inhibition in vivo at 50 mg/kg", "setting": "Trypanosoma cruzi [6]", "result": 45, "unit": "%"}, {"measurement": "Cured/Infected", "setting": "Mus musculus [7]", "result": 0}, {"measurement": "IC50", "setting": "L6", "result": 110, "unit": "µM"}, {"measurement": "IC50", "setting": "[8]", "result": 3.09, "unit": "µM"}]}
